Cl transport mod: KCC2 cotransporter modulators, thallium flux, primary screen, cell-based, HEK293 KCC2, FluoZin-2 fluorescence, MLSMR | B-score of Tl+ flux slope (higher = more flux/activation; lower = inhibition) at 10 µM | KCC2 cells, thallium flux FluoZin-2 fluorescence | Solute carrier family 12 member 5 (Homo sapiens), Q9H2X9 | actives 2.2% (n = 190,000) | AID 1456, 2008;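 active means thallium flux slope and its plate-corrected score both differing from the plate sample mean at a set confidence after two filtering rounds, in either direction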;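 further: slope of fluorescence scaled to starting intensity during 10 to 20 s after thallium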
CHT block: inhibitors of human choline transporter CHT; High affinity choline transporter 1 (Homo sapiens), Q9GZV3; CHT-expressing cells, membrane potential dye, choline response; hits give low values; B-score at 10 µM; actives 0.86% (n = 310,000); AID 488975, 2010;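 active means B-score over 3 SD under the library average, and starting fluorescence ratio not unusually high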;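 further: choline stimulus applied at its EC90 after an EC20 pre-addition; B-score computed on integrated fluorescence ratio after choline addition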
Target sequence (Q9GZV3 whole entry, looked up): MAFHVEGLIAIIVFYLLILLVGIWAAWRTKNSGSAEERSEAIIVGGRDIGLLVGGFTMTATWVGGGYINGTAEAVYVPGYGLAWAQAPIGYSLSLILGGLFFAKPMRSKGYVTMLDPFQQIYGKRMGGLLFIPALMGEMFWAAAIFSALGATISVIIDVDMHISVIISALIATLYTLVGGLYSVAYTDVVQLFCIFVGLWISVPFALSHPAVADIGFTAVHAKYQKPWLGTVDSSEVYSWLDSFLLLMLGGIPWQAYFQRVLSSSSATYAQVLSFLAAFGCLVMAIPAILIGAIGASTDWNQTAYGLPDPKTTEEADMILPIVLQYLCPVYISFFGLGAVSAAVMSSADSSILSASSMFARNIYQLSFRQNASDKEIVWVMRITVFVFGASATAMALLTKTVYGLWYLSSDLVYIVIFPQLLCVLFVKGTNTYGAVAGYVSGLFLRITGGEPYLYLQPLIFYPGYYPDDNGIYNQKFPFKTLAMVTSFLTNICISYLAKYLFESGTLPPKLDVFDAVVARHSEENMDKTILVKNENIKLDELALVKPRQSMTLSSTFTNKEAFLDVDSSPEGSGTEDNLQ
CHT allo act: CHT positive allosteric modulators, primary screen, cell-based, membrane potential dye, choline EC20; CHT-expressing cells; hits give high values; LV-AA mutant CHT in HEK293 cells; actives 0.49% (n = 310,000); B-score at 10 µM;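 active means initial fluorescence not abnormally high and integrated response B-score, plate-corrected, over 3 SD above library mean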
Rad51 HR inh: human RAD51 strand exchange inhibitors, primary screen, biochemical, fluorescence. DNA repair protein RAD51 homolog 1 (Homo sapiens), Q06609. hRad51 DNA strand exchange, fluorescence dequenching. inhibition, % at 10 µM. actives 0.085% (n = 200,000). AID 1385, 2008;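 active means inhibition above 40% at the single screening dose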;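 further: 0% = DMSO control wells and 100% = blanks with heterologous ssDNA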
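Test system: preformed human Rad51 ssDNA filaments. Compound dosing: single dose, 10 µM final compound. Incubation: filaments 15 min 37 °C, then compound 30 min. Technique: FRET fluorescence dequenching, excitation 485 nm, emission 520 nm. Read-out basis: percent inhibition from fluorescence, normalised to plate control and blank means. Benchmarks: plate controls and plate blanks.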
CHT block conf: CHT inhibitors, confirmation, cell-based, membrane potential dye, duplicate; shares compounds with CHT block; CHT-expressing cells, choline membrane potential dye; LV-to-AA substituted CHT, HEK293 cells; CHT activity remaining % of control (hits give low values), % at 10 µM; actives 70% (n = 2,400); AID 493221, 2011;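 active means choline transporter activity left, mean of duplicates at 10 µM, below buffer-only control mean minus 3 SD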;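 further: depolarization triggered by choline at its EC90 following an EC20 pre-addition; 0% = hemicholinium-3 full block and 100% = buffer-only control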
HEK293 CHT ctr: membrane potential effects in parental HEK293, counter-screen for CHT inhibitor project, cell-based, membrane potential dye; shares compounds with CHT block; choline response; active = decrease or increase beyond buffer ±3SD; membrane potential ratio readout (active if shifted either direction beyond buffer ±3SD; no single direction) at 10 µM; actives 4% (n = 2,400);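 further: parental cells lack the transporter so any hit is non-specific; ratio is peak minus trough fluorescence over baseline after EC90 choline challenge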
Active calls of the source: *; i = inactive; / = no result given. This is a sample that favours compounds with a hit; in the whole collection about 2.6% have one here.

SMILES	Cl transport mod	CHT block	CHT allo act	Rad51 HR inh	CHT block conf	HEK293 CHT ctr
O=C(Nc1ccc2c(c1)OCO2)N1CCC(CO)(CC2CCCCO2)CC1 (stereo unspecified)	0.039	i	i	-31	/	/
CC(=O)Nc1ccc(-c2csc(NC(=O)CN3C(=O)NC4(CCCC4)C3=O)n2)cc1	/	i	i	/	/	/
CC1(C)C(C=C(Cl)Cl)C1C(=O)Nc1ccc(S(=O)(=O)Nc2ncccn2)cc1 (stereo unspecified)	/	-5.1*	i	/	33%*	i
Cc1ccsc1CNC12CC3CC(CC(C3)C1)C2	-0.61	-6.6*	i	4	14%*	-13*
O=c1cc(CSc2ccccc2)nc(-c2ccncc2)[nH]1	0.39	-6.5*	i	2	i	i
Clc1ccc(CSc2ncnc3nc[nH]c23)cc1	0.65	-6.2*	i	2	i	i
CN(CCc1ccccn1)C(=O)CCC1CCCN(C(=O)c2cscn2)C1 (stereo unspecified)	-0.38	i	i	5	/	/
CC(C)(C)NS(=O)(=O)c1ccc(N2C(=O)c3ccccc3C2=O)cc1	/	-7.5*	i	1	60%*	i
O=C1NC(=S)S/C1=C\c1coc2ccc(O)cc2c1=O	-5.7	i	i	-22	/	/
CC(=O)NCCc1ccc(S(=O)(=O)N2CCN(c3nc(-c4ccccc4)c(C)s3)CC2)cc1	/	i	i	/	/	/
COc1ccccc1NC(=O)Nc1cc(F)ccc1F	-0.048	i	i	0	/	/
C=CCc1ccccc1OCCn1nnc2ccccc21	/	i	i	/	/	/
CC(C)(C)c1ccc(S(=O)(=O)N2CCN(c3ccccn3)CC2)cc1	/	i	i	/	/	/
CCn1c(=O)cc(SCC(=O)NCc2ccccn2)c2ccccc21	-0.54	i	i	2	/	/
CCSc1nnc([C@H](Cc2ccccc2)NC(=O)OC(C)(C)C)o1	0.63	-7*	i	-6	i	i
O=C(CNC(=O)c1cccs1)OCC(=O)c1ccc([N+](=O)[O-])cc1	-0.42	-5.1*	i	6	i	i
CCN(CC)CCCn1c2c(c(SCC(=O)N3CCc4ccccc43)nc1=O)CCC2	/	-8*	i	/	42%*	i
COc1cccc(CNC(=O)C2CCCN(S(=O)(=O)c3c(C)[nH]c(=O)[nH]c3=O)C2)c1 (stereo unspecified)	0.38	i	i	/	/	/
CCN(CC(=O)NCc1cccs1)C(=O)c1ccc(S(=O)(=O)Nc2cccc(C)c2C)cc1	/	i	i	/	/	/
CCOC(=O)N1CCC(NC(=O)c2ccc(CS(=O)(=O)c3ccccc3C)o2)CC1	-2.2	i	i	-2	/	/
CCCCc1ccc(NC(=S)NCC2CCCO2)cc1 (stereo unspecified)	-0.17	-11*	i	-30	49%*	i
COc1cc(/C=C2/C(=O)N(c3cccc(Br)c3)N=C2C)cc(OC)c1O	/	-5.2*	i	/	45%*	i
CNc1nc(SC)nc2ccsc12	/	-14*	i	1	4.2%*	i
CN1C(C(=O)NCc2ccc(OC(F)(F)F)cc2)CC2Cn3c(nc4cc(Cl)c(Cl)cc43)C21 (stereo unspecified)	1.1	i	i	1	/	/
CC1CCCC(C)N1CCCNC(=O)c1nn(C)c2c1CSc1ccccc1-2 (stereo unspecified)	/	-11*	i	/	2.4%*	i
SMILES	Cl transport mod	CHT block	CHT allo act	Rad51 HR inh	CHT block conf	HEK293 CHT ctr
COc1ccccc1NS(=O)(=O)c1cc(C(=O)NCC(c2ccco2)N2CCCCC2)ccc1C (stereo unspecified)	/	-12*	i	/	11%*	i
COc1ccc(-c2nc3ccncc3[nH]2)cc1OC	0.38	i	i	4	/	/
O=C(CCc1ccc(S(=O)(=O)N2CCOCC2)cc1)N1CCc2ccccc2C1	-0.12	-5.8*	i	-2	66%*	i
Brc1ccc(-c2nnc(Cc3ccccc3)o2)cc1	-2.2	i	i	8	/	/
O=c1c2ccccc2[nH]c(=S)n1CCN1CCCC1	0.61	-7*	i	4	21%*	i
CCNC(=O)c1ccccc1SCc1ccccc1	-1.9	i	i	5	/	/
CC(=O)N1c2ccc(S(=O)(=O)NCCC(=O)Nc3ncccc3C)cc2CC1C (stereo unspecified)	/	i	i	/	/	/
O=C(C[n+]1cc(Br)cc2ccccc21)c1ccccc1	/	-6.4*	i	/	56%*	2.4*
CCc1c(C)nc2ncnn2c1NCCc1ccc(Cl)cc1	/	-5.2*	i	5	63%*	i
CCn1c(-c2cc(-c3ccc(C)c(C)c3)nc3ccccc23)n[nH]c1=S	1.3	i	i	1	/	/
CC1CCCC(NC(=O)CCNC(=O)c2ccc(Br)cc2)C1C (stereo unspecified)	/	-5.1*	i	/	i	i
CC1(C)CC(=O)C(C(=O)Cc2ccccc2[N+](=O)[O-])C(=O)C1	-0.39	i	i	2	/	/
CC1CCC(NC(=O)c2cccc(S(=O)(=O)N3CCN(c4ccc(F)cc4)CC3)c2)CC1 (stereo unspecified)	/	-5.6*	i	/	i	i
N#Cc1c(-c2cccs2)cc(-c2cccs2)[nH]c1=O	-0.87	i	i	17	/	/
CCOC(=O)N1CCN(S(=O)(=O)c2ccc3c(c2)SC(C)C(=O)N3)CC1 (stereo unspecified)	-0.079	i	i	/	/	/
O=C(Nc1nc2c(Br)cccc2s1)C1CC1	/	-5.7*	i	/	i	i
O=C1OCCC1Sc1nc2ccccc2n1-c1ccccc1 (stereo unspecified)	-0.59	-5.8*	i	6	i	i
Cc1ccccc1NC(=S)NNC(=O)c1ccncc1	-0.12	-6.1*	i	1	61%*	i
COc1ccccc1C(=O)C1CCCN(C(=O)CCc2ccccn2)C1 (stereo unspecified)	-0.09	i	i	14	/	/
Cc1ccc(-n2c(C)cc(=O)cc2C)c(C)c1	0.24	-5*	i	-4	34%*	i
Cc1cc(C)c[n+](CC(=O)c2c(C)cc(C)c([N+](=O)[O-])c2C)c1	/	-7.9*	i	/	45%*	i
COCCCN=C1NN=C(c2cc(C)n(-c3ccccc3F)c2C)CS1	-1.2	-6.5*	i	/	33%*	i
CCc1nnc(NC(=O)C2CCCN2S(=O)(=O)c2ccc(F)cc2)s1 (stereo unspecified)	/	i	i	-1	/	/
Cc1ccc(CS(=O)Cc2ccc(C(=O)NC3CCCC(C)C3C)o2)cc1 (stereo unspecified)	/	-9.7*	i	/	20%*	i
Cc1ccc(C)c(NC(=O)c2ccccc2O)c1	-0.93	i	i	/	/	/
